The record followed here is ChEMBL document CHEMBL4390639, “Design, Synthesis, and Biological Evaluation of Novel Allosteric Protein Disulfide Isomerase Inhibitors” (J Med Chem, 2019).

Active and inactive are the calls of the source. No cut-off for these calls is given here. Where only a bound is given, the exact number is not on record here.

Assay [1] relates to A 172. In words: Antimigratory activity against human A172 cells assessed as reduction in cell migration towards wound area at 10 uM measured after 24 hrs by Giemsa staining based microscopic analysis. Type of assay: functional. The method in brief:
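A172 cells plated at 50,000 cells/well, incubated overnight at 37 °C, 5% CO2, then held 24 h in serum-free DMEM. A scratch was made, compounds were added, and cells grew 24 h until DMSO-control wells closed. Cells were Giemsa-stained and imaged at 10X.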

Assay [2] concerns the target Eukaryotic translation initiation factor 2 subunit 1 (Homo sapiens) (UniProt P05198). In words: Induction of EIF2alpha phosphorylation in human A172 cells at 20 uM measured after 2 hrs by Western blot analysis. The class given is cell-based. (In western blotting, separated proteins are transferred to a membrane and probed.)
Assay [3] has as its system Protein disulfide-isomerase (Homo sapiens), P07237 [H256A]. In words: Binding affinity to recombinant human N-terminal His-tagged PDI H256A mutant expressed in Escherichia coli BL21 (DE3) pLysS assessed as change in melting temperature at 100 uM by ROX dye based thermal shift assay. The method in brief:
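Purified wild-type, C53S/C397S or H256A PDI at 0.5 mg/mL in 50 mM Tris, pH 7.0, with or without 100 μM compound, was mixed with ROX dye in a 20 µL well. DMSO (5% in buffer) was the control. Samples were heated 25–99 °C at 1 °C/min, and the Boltzmann melting temperature shift versus DMSO was reported. Mean ± SD of three experiments.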

Assay [4] in a line: Cytotoxicity against human NU04 cells assessed as inhibition of cell growth measured after 72 hrs by MTT assay. Type of assay: functional, cell-based. The following applies: Homo sapiens, 72 h; read-out: IC50. In outline:
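A172 and NU04 cells were seeded at 4000 cells/well and U87MG at 5000 cells/well, incubated overnight at 37 °C, 5% CO2, then exposed to compound or vehicle for 72 h. MTT (3 mg/mL) was added for 4 h, formazan was dissolved in DMSO, and absorbance was read at 570 nm. IC50 came from nonlinear regression; mean ± SD of at least three experiments.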

Assay [5] concerns A 172. Briefly: Induction of morphological changes in human A172 cells assessed as formation of lipid vesicles around nucleus at 17 uM measured after 48 hrs by Giemsa-staining based microscopic analysis. The class given is functional, cell-based.
A further assay relates to D54 cell line. Briefly: Inhibition of colony formation in 1 to 6 Gy-irradiated human D54 cells at 1 uM measured after 10 to 12 days by crystal violet staining based assay. Type of assay: functional, cell-based. In outline: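 D54 cells irradiated at 0, 1, 2, 4 or 6 Gy and plated immediately at 200–1000 cells/well according to dose. Treated with DMSO, 0.05 μM PACMA31 or 1 μM compounds, grown 10–12 days, then colonies stained with 0.1% crystal violet.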

In assay [6] the test system is A 172. Briefly: Antimigratory activity against human A172 cells at 30 uM measured after 4 hrs by Giemsa staining based transwell migration assay. Type of assay: functional, cell-based. The method in brief: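 A172 cells (1 x 10^5) were treated with compound and seeded into inserts with 8.0 μm PET membrane in serum-free medium. DMEM with 10% FBS was in the lower well; wells without FBS served as control. After 4 h, migrated cells were Giemsa-stained and imaged at 10X, 5 fields per well.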

Assay [7] deals with U-87 MG. Briefly: Inhibition of colony formation in human U87MG cells assessed as combination index at 1 to 30 uM measured after 24 hrs in presence of arsenic trioxide by crystal violet staining based assay. The class given is functional, U-87MG ATCC.
The target in assay [8] is T1, Protein disulfide-isomerase (Homo sapiens, UniProt P07237). In words: Inhibition of recombinant human N-terminal His-tagged PDI expressed in Escherichia coli BL21 (DE3) pLysS at 100 uM measured after 1 hr by ANS dye based fluorescence spectra analysis. The method in brief: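 ANS spectral scan: PDI incubated with 100 μM compounds or matching DMSO in TBS for 1 h at 37 °C. ANS then added and incubated 20 min at 25 °C in the dark. Fluorescence spectrum recorded with excitation 370 nm, emission 400–700 nm.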

In assay [9] the test system is U-87 MG. Briefly: Down regulation of MMP9 expression in human U87MG cells at 10 uM measured after 24 hrs by Western blot analysis. The class given is functional, cell-based. The following applies: U-87MG ATCC.
For assay [10], the system named is U-87 MG. In words: Cytotoxicity against human U87MG cells assessed as inhibition of cell proliferation at <IC50 measured after 72 hrs by MTT assay relative to control. Type of assay: functional, U-87MG ATCC. A general note: Tetrazolium dyes change colour on reduction, which living cells bring about.
For assay [11], the target named is T1, Protein disulfide-isomerase. In words: Inhibition of recombinant human N-terminal His-tagged PDI expressed in Escherichia coli BL21 (DE3) pLysS assessed as reduction in enzyme-mediated bovine insulin aggregation at 40 uM measured after 1 hr in presence of 1 to 2 mM NAC. In outline: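 Compounds pretreated with NAC for 30 min at 37 °C, then added to the insulin reductase assay at final 40 μM compound with 0, 1, 2 or 5 mM NAC. The assay uses 0.4 μM PDI preincubated 1 h at 37 °C, then DTT and bovine insulin, read at 620 nm, with % activity at 80 min.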

Assay [12] concerns U-87 MG. Briefly: Up regulation of DNAJB1 gene expression in human U87MG cells at 10 uM incubated for 4 hrs followed by bromouridine addition during last 30 mins of incubation by TRIzol-reagent based Bru-Seq analysis relative to control. The class given is functional, U-87MG ATCC. The method in brief:
(§1)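 U87MG cells exposed to compound or DMSO vehicle for 4 h, with 2 mM bromouridine added for the final 30 min. Total RNA isolated with TRIzol; Bru-labelled nascent RNA captured on anti-BrdU antibody-conjugated magnetic beads and sequenced. Transcript abundance expressed as RPKM relative to DMSO. Experiment performed once.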

Assay [13] has as its system U-87 MG. Briefly: Down regulation of ZNF404 gene expression in human U87MG cells at 10 uM incubated for 4 hrs followed by bromouridine addition during last 30 mins of incubation by TRIzol-reagent based Bru-Seq analysis relative to control. The class given is functional, U-87MG ATCC. In outline: as §1
Assay [14] deals with U-87 MG. Briefly: Down regulation of FPGT gene expression in human U87MG cells at 10 uM incubated for 4 hrs followed by bromouridine addition during last 30 mins of incubation by TRIzol-reagent based Bru-Seq analysis relative to control. Type of assay: functional, U-87MG ATCC.
Assay [15] relates to U-87 MG. In words: Cytotoxicity against human U87MG cells assessed as inhibition of cell proliferation at <IC50 treated for 24 hrs, measured after 10 days by colony formation assay relative to control.
Assay [16] has as its system U-87 MG. Briefly: Up regulation of EID3 gene expression in human U87MG cells at 16 uM incubated for 4 hrs followed by bromouridine addition during last 30 mins of incubation by TRIzol-reagent based Bru-Seq analysis relative to control. Type of assay: functional, U-87MG ATCC. The method in brief:
as §1

Assay [17] concerns U-87 MG. Briefly: Down regulation of STRA6 gene expression in human U87MG cells at 16 uM incubated for 4 hrs followed by bromouridine addition during last 30 mins of incubation by TRIzol-reagent based Bru-Seq analysis relative to control. The class given is functional, U-87MG ATCC. The method in brief:
as §1

For assay [18], the system named is U-87 MG. Briefly: Up regulation of KCNE4 gene expression in human U87MG cells at 16 uM incubated for 4 hrs followed by bromouridine addition during last 30 mins of incubation by TRIzol-reagent based Bru-Seq analysis relative to control. Type of assay: functional, U-87MG ATCC. The method in brief: as §1
Assay [19] deals with U-87 MG. In words: Up regulation of FTH1 gene expression in human U87MG cells at 16 uM incubated for 4 hrs followed by bromouridine addition during last 30 mins of incubation by TRIzol-reagent based Bru-Seq analysis relative to control. Type of assay: functional, U-87MG ATCC. In outline: as §1
For assay [20], the system named is A 172. Briefly: Induction of morphological changes in human A172 cells assessed as necroptotic cell death at 20 uM measured after 48 hrs by Giemsa-staining based microscopic analysis. Type of assay: functional.

Eukaryotic translation initiation factor 2 subunit 1 (Homo sapiens), sequence (P05198 whole entry): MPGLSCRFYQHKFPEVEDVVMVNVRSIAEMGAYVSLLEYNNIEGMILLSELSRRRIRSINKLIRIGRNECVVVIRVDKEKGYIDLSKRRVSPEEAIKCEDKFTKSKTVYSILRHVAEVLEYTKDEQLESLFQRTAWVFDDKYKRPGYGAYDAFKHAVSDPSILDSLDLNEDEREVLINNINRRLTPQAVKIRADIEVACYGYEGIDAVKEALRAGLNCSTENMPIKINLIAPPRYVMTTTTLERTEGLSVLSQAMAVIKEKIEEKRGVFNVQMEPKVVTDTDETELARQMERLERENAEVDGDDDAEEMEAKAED
Protein disulfide-isomerase (Homo sapiens), P07237 [H256A], sequence (P07237 whole entry H256A): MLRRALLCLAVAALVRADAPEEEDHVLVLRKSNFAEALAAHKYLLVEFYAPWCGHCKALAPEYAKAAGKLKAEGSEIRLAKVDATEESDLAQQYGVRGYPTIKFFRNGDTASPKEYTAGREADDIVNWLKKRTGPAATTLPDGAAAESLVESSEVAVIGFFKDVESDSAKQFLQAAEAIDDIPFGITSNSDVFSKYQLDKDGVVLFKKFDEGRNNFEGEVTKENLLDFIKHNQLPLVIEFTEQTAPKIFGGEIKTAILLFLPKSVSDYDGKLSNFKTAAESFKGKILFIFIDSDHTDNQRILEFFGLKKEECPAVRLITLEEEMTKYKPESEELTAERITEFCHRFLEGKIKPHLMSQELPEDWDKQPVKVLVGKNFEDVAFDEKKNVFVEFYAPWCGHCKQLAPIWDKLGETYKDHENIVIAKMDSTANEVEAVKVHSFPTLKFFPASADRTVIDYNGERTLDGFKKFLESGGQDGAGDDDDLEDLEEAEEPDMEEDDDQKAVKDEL
T1 sequence (P07237 18-508 limits assumed): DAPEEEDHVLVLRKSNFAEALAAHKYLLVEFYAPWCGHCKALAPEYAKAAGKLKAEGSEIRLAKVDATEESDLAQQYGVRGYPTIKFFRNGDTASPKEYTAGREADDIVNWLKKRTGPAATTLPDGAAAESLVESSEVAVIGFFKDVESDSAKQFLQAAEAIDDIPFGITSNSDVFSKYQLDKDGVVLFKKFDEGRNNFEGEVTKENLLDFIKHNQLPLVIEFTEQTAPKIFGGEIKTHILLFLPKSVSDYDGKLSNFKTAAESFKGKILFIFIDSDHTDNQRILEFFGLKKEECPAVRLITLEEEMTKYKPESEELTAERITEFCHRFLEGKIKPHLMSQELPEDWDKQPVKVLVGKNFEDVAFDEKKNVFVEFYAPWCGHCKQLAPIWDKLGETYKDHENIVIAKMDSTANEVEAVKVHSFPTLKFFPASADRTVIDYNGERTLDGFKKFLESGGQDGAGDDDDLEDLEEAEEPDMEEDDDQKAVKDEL

In the case of `N#Cc1cccc(/C=C/C(=O)c2ccc(O)cc2)c1`, the result (in the assay on A 172 [1]; in [2]; with A 172 [5]; with A 172 [6]) was Active. For the same compound, the result in [3] was inactive. Further, the IC50 in assay [4] was determined as 15.7 µM. For the same compound, the inhibition result (in the assay with D54 cell line; in assay [8]) was “Active” in each case. In addition, the CI with U-87 MG [7] is below 1.

For `O=C(/C=C/c1ccc(-c2cccnc2)cc1)c1cccc(O)c1`, the result (in the assay with A 172 [1]; with U-87 MG [9]; in [2]; in assay [3]) was Active. For the same compound, in [4], the concentration for half-maximal inhibition (IC50) was 4.9 µM. Further, in the assay with U-87 MG [10], the “inhibition (INH)” value was above 50%. For the same compound, the inhibition result (in the assay on D54 cell line; in assay [8]) was “Active” in each case.

`CCCCCN(CCCCC)S(=O)(=O)c1ccc(C(=O)/C=C/c2cccc(O)c2)cc1`: the result (with A 172 [1]; with U-87 MG [9]; in assay [2]; in assay [3]; with A 172 [6]) was Active. Besides, in assay [4], the IC50 is 7.6 µM. Besides, the inhibition entry in assay [11] and in assay [8] was “Active” throughout.

Turning to `CCCCCN(CCCCC)S(=O)(=O)c1ccc(C(=O)/C=C/c2cccc(C#N)c2)cc1`, the result (with A 172 [1]; with U-87 MG [9]; in [2]; with A 172 [6]) was Active. Further, the “fold change (FC)” value in the assay with U-87 MG [12] is recorded as 16.9; in the assay on U-87 MG [13], 2.7; in the assay on U-87 MG [14], 2.3. Also, the 50% inhibitory concentration (IC50) in [4] was determined as 5 µM. The “inhibition (INH)” value in the assay with U-87 MG [15] was above 50%.

Consider `COC(=O)c1cccc(/C=C/C(=O)c2cccc(O)c2)c1`, for which the result (with A 172 [1]; in [2]; in [3]; in the assay with A 172 [20]) was Active. In addition, the “fold change (FC)” value in the assay with U-87 MG [16] worked out at 4.8; in the assay with U-87 MG [17], 4; with U-87 MG [18] it was 5.1; in the assay with U-87 MG [19] it was 1.9. The IC50 in [4] stood at 22.7 µM. In addition, the inhibition entry in assay [11] and in assay [8] was “Active” throughout. In the assay on U-87 MG [10], the “inhibition (INH)” value is reported as above 50%.

The term IC50 denotes the concentration needed to halve the response being measured.
